For test [1], the target named is T1, Vesicular acetylcholine transporter (Torpedo californica, UniProt P81721).
T1 sequence (P81721 whole entry): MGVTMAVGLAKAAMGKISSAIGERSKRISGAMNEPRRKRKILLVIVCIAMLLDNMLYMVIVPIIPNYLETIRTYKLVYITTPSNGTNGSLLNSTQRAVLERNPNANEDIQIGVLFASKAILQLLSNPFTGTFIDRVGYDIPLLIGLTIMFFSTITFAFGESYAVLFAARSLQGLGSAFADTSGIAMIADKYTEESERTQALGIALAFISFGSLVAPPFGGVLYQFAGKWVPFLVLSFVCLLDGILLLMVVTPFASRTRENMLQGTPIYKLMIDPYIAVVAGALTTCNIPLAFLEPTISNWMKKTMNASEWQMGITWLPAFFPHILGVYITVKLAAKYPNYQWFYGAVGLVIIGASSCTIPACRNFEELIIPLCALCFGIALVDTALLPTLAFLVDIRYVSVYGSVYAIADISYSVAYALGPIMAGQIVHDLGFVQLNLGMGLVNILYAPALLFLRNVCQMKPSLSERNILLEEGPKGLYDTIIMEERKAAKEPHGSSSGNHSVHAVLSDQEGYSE
The test is described as follows: Displacement of [3H]vesamicol from VAChT in Torpedo californica cholinergic synaptic vesicles. More on the design: species or system Tetronarce californica. The procedure, abridged: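 Compounds tested as hydrochlorides. Averaged data fit by regression to a rectangular hyperbola to give Ki. Each compound assayed independently at least two times; Ki reported as mean ± SEM from at least three experiments.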
Background: Displacement assays read how much labelled ligand stays bound in the presence of the test substance.

Test [2] addresses Sigma non-opioid intracellular receptor 1 (Cavia porcellus, UniProt Q60492). The test is described as follows: Displacement of [3H](+)-pentazocine from sigma 1 receptor in guinea pig brain membrane homogenates after 90 mins by liquid scintillation counting. The format is cell membranes. Put shortly: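 Compounds dissolved in DMF, DMSO or ethanol, then diluted in 50 mM Tris-HCl, 150 mM NaCl, 100 mM EDTA, pH 7.4. Guinea pig brain membranes (~300 μg protein) with ~5 nM [3H](+)-pentazocine, 90 min at room temperature. Nonspecific binding taken with 10 μM haloperidol. Filtered and counted. IC50 from one-site nonlinear fit. Ki by Cheng-Prusoff (Kd 7.89 nM), mean ± SEM.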

The nature of test [3]: Displacement of [3H]DTG from sigma 2 receptor in rat liver membrane homogenates after 2 hrs by liquid scintillation counting. The format is cell membranes. The procedure, abridged: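 Rat liver membranes (~300 μg protein) with ~5 nM [3H]DTG plus 1 μM (+)-pentazocine to mask σ1 sites, 2 h at room temperature. Compounds were diluted in pH 7.4 Tris-HCl/NaCl/EDTA buffer. Nonspecific binding taken with 10 μM haloperidol, then filtration and scintillation counting. IC50 from one-site regression. Ki by Cheng-Prusoff (Kd 30.73 nM), mean ± SEM.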

A short description of test [4]: Selectivity ratio of Ki for sigma 1 receptor in guinea pig brain membrane homogenates to Ki for VAChT in Torpedo californica cholinergic synaptic vesicles. The class given is cell membranes. The procedure, abridged: (§1)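 Index calculated as Ki(σ1 or σ2)/Ki(VAChT). […] Averaged data were fit to a rectangular hyperbola, and each compound was assayed independently at least twice. σ Ki values come from the radioligand binding assays in guinea pig brain (σ1) and rat liver (σ2) membranes.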

Test [5] can be described thus: Selectivity ratio of for sigma 2 receptor in rat liver membrane homogenates to Ki for VAChT in Torpedo californica cholinergic synaptic vesicles. The format is cell membranes. Put shortly: as §1

Sequence of Sigma non-opioid intracellular receptor 1 (Q60492 whole entry): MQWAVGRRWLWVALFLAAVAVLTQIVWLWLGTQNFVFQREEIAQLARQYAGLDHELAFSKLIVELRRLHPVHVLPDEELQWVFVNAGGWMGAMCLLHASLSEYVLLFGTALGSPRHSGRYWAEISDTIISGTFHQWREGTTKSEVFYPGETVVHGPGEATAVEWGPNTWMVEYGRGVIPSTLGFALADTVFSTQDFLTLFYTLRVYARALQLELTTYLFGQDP

In the case of `Nc1cccc2c1C[C@@H](N1CCC(C(=O)c3cccs3)CC1)[C@H](O)C2`, the Ki was 4.9 nM in test [1], above 1000 nM in test [2] and above 1000 nM in test [3].
As to `O=C(C1CCN([C@@H]2Cc3ccccc3C[C@H]2O)CC1)N1CCC(c2ccccc2)CC1` (relative stereo), the values for the Ki in test [1], in test [2] and in test [3] were 2.07 nM, 50.2 nM and above 1000 nM, respectively. Further, the Ratio Ki in test [4] was 24.3.
Regarding `O=C(c1ccc(Br)s1)C1CCN([C@@H]2CCCC[C@H]2O)CC1`, the Ki in test [1] came out at 46.8 nM; in test [2], 29.5 nM; in test [3], 35.7 nM. The Ratio Ki is 0.8 in test [5] and 0.6 in test [4].
For the compound `O=C(c1ccc(Br)s1)C1CCN([C@@H]2Cc3ccccc3C[C@H]2O)CC1` (relative stereo), the Ki in test [1] was 0.54 nM; in test [2] it was 129 nM; in test [3] it was 72 nM. In addition, the results for the Ratio Ki in test [5] and in test [4] were 133 and 239, respectively.
In the case of `O=C(Cc1ccccc1)C1(c2ccccc2)CCN([C@@H]2Cc3ccccc3C[C@H]2O)CC1` (relative stereo), affinity in test [1] was put at a Ki of 1.38 nM.
With `O=C(C1CCN([C@@H]2Cc3ccccc3C[C@H]2O)CC1)N1CCCCC1` (relative stereo), the Ki is 31 nM in test [1], above 1000 nM in test [2] and above 1000 nM in test [3].
`Nc1cccc2c1C[C@@H](N1CCC(C(=O)c3ccc(Br)s3)CC1)[C@H](O)C2`: the results for the Ki in test [1], in test [2] and in test [3] were 0.41 nM, above 1000 nM and above 1000 nM, respectively.
Turning to `Nc1cccc2c1C[C@@H](N1CCC(C(=O)c3ccc(Br)cc3)CC1)[C@H](O)C2`, the values for the Ki in test [1], in test [2] and in test [3] were 0.53 nM, 395 nM and above 1000 nM, respectively. Further, the Ratio Ki in test [5] was above 1890; in test [4], 746.
Regarding `O=C(c1ccc(F)cc1)C1CCN([C@@H]2CCCC[C@H]2O)CC1`, the Ki was 423 nM in test [1], 303 nM in test [2] and 113 nM in test [3]. Besides, the Ratio Ki in test [5] was 0.3; in test [4], 0.7.
Regarding `O=C(c1ccc(I)s1)C1CCN([C@@H]2Cc3ccccc3C[C@H]2O)CC1` (relative stereo), the Ki in test [1] amounted to 0.66 nM; in test [2], 194 nM; in test [3], 344 nM. The results for the Ratio Ki in test [5] and in test [4] were 522 and 294, respectively.
Regarding `O[C@@H]1CCCC[C@H]1N1CCC(c2ccccc2)CC1` [VESAMICOL], the Ki in test [3] worked out at 34.5 nM.
`Nc1cccc2c1C[C@@H](O)[C@H](N1CCC(C(=O)c3ccc(Br)s3)CC1)C2`: the Ki in test [1] was 29.4 nM; in test [2], 483 nM; in test [3] it was 121 nM. The values for the Ratio Ki in test [5] and in test [4] were 4.1 and 16.4, respectively.
The compound `Nc1cccc2c1C[C@@H](O)[C@H](N1CCC(C(=O)N3CCCCC3)CC1)C2` displayed a Ki in test [1] of 447 nM.
Take `O=C(c1ccc(I)s1)C1CCN([C@@H]2CCCC[C@H]2O)CC1`: the results for the Ki in test [1], in test [2] and in test [3] were 560 nM, 9.39 nM and 48.9 nM, respectively. In addition, the values for the Ratio Ki in test [5] and in test [4] were 0.1 and 0.02, respectively.
In the case of `Nc1cccc2c1C[C@@H](N1CCC(C(=O)c3ccc(F)cc3)CC1)[C@H](O)C2`, the Ki in test [1] was 2.4 nM; in test [2] it was above 1000 nM; in test [3], above 1000 nM.
Turning to `O=C(c1cccs1)C1CCN([C@@H]2Cc3ccccc3C[C@H]2O)CC1` (relative stereo), the inhibition constant (Ki) in test [1] came out at 5 nM.
For the compound `O=C(c1ccccc1)C1(c2ccccc2)CCN([C@@H]2CCCC[C@H]2O)CC1`, the affinity in test [1], expressed as Ki, was 68.5 nM.
The compound `O=C(c1ccc(F)cc1)C1(c2ccccc2)CCN([C@@H]2Cc3ccccc3C[C@H]2O)CC1` displayed a Ki in test [1] of 1.83 nM. Compared with the last compound, the Ki is about 37-fold lower.
As for `O=C(c1ccc(Br)cc1)C1CCN([C@@H]2CCCC[C@H]2O)CC1`, the Ki in test [1] worked out at 51.4 nM; in test [2], 15.9 nM; in test [3] it was 30.1 nM. In addition, the Ratio Ki is 0.6 in test [5] and 0.3 in test [4].
Regarding `O=C(C1CCN([C@@H]2Cc3ccccc3C[C@H]2O)CC1)N1CCN(Cc2ccccc2)CC1` (relative stereo), the Ki is 2.08 nM in test [1], 118 nM in test [2] and above 1000 nM in test [3]. In addition, the Ratio Ki in test [4] was 56.8.
Take `Nc1cccc2c1C[C@@H](N1CCC(C(=O)N3CCCCC3)CC1)[C@H](O)C2`: the Ki in test [1] is 89.5 nM.
Consider `O=C(C1CCN([C@@H]2Cc3ccccc3C[C@H]2O)CC1)N1CCC(Cc2ccccc2)CC1` (relative stereo), for which the values for the Ki in test [1], in test [2] and in test [3] were 2.4 nM, 19.9 nM and above 1000 nM, respectively. Besides, in test [4], the Ratio Ki worked out at 8.3.
On to `CCOC(=O)C1CCN([C@@H]2Cc3ccccc3C[C@H]2O)CC1` (relative stereo), for which the Ki in test [1] is 68.5 nM; in test [2] it was above 1000 nM; in test [3], above 1000 nM.
`Nc1cccc2c1C[C@@H](O)[C@H](N1CCC(C(=O)c3cccs3)CC1)C2`: the Ki in test [1] is 134 nM; in test [2] it was above 1000 nM; in test [3], above 1000 nM.
In turn, `O=C(c1cccs1)C1CCN([C@@H]2CCCC[C@H]2O)CC1` returned a Ki in test [1] of 763 nM.
For the compound `O=C(c1ccccc1)C1(c2ccccc2)CCN([C@@H]2Cc3ccccc3C[C@H]2O)CC1` (relative stereo), the affinity in test [1] corresponds to a Ki of 1.64 nM. Compared with the last compound, the Ki is about 470-fold lower.
On to `Nc1cccc2c1C[C@@H](O)[C@H](N1CCC(C(=O)c3ccc(F)cc3)CC1)C2`, for which the Ki came out at 7.6 nM in test [1], 497 nM in test [2] and 353 nM in test [3]. Besides, the Ratio Ki in test [5] is 46.4; in test [4], 65.4.
`O=C(c1ccccc1)C1CCN([C@@H]2CCCC[C@H]2O)CC1`: the Ki came out at 650 nM in test [1], 281 nM in test [2] and 341 nM in test [3]. For the same compound, the results for the Ratio Ki in test [5] and in test [4] were 0.5 and 0.4, respectively.

The term Ki denotes a dissociation constant, usually derived from enzyme kinetics or from competition with a known ligand. A higher Ki goes with a looser hold on the target.

These data come from ChEMBL document CHEMBL1156938, “Synthesis and in vitro biological evaluation of carbonyl group-containing inhibitors of vesicular acetylcholine transporter” (J Med Chem, 2010).
